# Measured values reported in ChEMBL document CHEMBL1134373, “A potent, nonpeptidyl 1H-quinolone antagonist for the gonadotropin-releasing hormone receptor” (J Med Chem, 2001).
# Legend:
# [1] = Area under curve was determined after intravenous administration of a dose of 0.5 mg/kg; assay type: ADME, organism-based; design: dose 0.5 mg/kg, route intravenous; settings: in vivo
# Method in brief: (§1)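 Male rhesus monkeys received a single iv dose in ethanol/PEG400/saline (10/40/50, v/v/v) via the brachiocephalic vein. Femoral vein blood was drawn at 5, 15, 30 min and 1, 2, 4, 6, 8, 24 h. Plasma was extracted with ethyl acetate and assayed by LC/MS/MS against an internal standard (LOQ 2.0 ng/mL). AUC came from linear/log trapezoidal rule with extrapolation by Ct/λ; t1/2 = 0.693/λ; Clp = dose/AUC(0-∞).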
# [2] = Area under curve was determined after intravenous administration of a dose of 3 mg/kg; assay type: ADME, organism-based; design: dose 3 mg/kg, route intravenous; settings: in vivo; method in brief: as §1
# [3] = Half life period was determined after intravenous administration of 0.5 mg/kg; assay type: ADME, organism-based; design: dose 0.5 mg/kg, route intravenous; settings: in vivo; method in brief: as §1
# [4] = Half life period was determined after intravenous administration of 3 mg/kg; assay type: ADME, organism-based; design: dose 3 mg/kg, route intravenous; settings: in vivo; method in brief: as §1
# [5] = Plasma clearance was determined fter intravenous administration of a dose of 0.5 mg/kg; assay type: ADME, organism-based; design: dose 0.5 mg/kg, route intravenous; settings: read-out: ClP; method in brief: as §1
# [6] = Plasma clearance was determined fter intravenous administration of a dose of 3 mg/kg; assay type: ADME, organism-based; design: dose 3 mg/kg, route intravenous; settings: read-out: ClP; method in brief: as §1
# [7] = biological target: T1, Gonadotropin-releasing hormone receptor (Rattus norvegicus, UniProt P30969); test: In vitro inhibition of binding to GnRH receptor in rat
# T1 sequence (P30969 whole entry): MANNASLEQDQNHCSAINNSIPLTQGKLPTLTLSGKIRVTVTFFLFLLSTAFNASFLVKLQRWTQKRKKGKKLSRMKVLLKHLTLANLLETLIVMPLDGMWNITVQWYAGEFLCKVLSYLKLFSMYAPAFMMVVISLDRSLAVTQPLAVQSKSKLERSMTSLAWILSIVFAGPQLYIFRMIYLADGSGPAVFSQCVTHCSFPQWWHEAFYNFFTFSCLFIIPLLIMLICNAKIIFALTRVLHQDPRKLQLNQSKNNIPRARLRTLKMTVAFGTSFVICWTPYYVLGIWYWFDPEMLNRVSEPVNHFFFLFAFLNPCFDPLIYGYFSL
# Method in brief: (§2)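 Crude membranes came from rat pituitary (rat) or from CHO-K1 cells stably expressing human GnRH receptor (human). Competition was run against [125I-Tyr5]buserelin (1000 Ci/mmol) in 50 mM Tris-HCl pH 7.5 with 2 mM MgCl2 and 0.1% BSA. IC50 is the concentration giving 50% inhibition of specific binding.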
# [8] = biological target: T1, Gonadotropin-releasing hormone receptor; test: Functional antagonism at GnRH receptor in rat (PI turnover)
# [9] = biological target: T2, Gonadotropin-releasing hormone receptor (Homo sapiens, UniProt P30968); test: Functional antagonism at the human GnRH receptor (PI turnover)
# T2 sequence (P30968 whole entry): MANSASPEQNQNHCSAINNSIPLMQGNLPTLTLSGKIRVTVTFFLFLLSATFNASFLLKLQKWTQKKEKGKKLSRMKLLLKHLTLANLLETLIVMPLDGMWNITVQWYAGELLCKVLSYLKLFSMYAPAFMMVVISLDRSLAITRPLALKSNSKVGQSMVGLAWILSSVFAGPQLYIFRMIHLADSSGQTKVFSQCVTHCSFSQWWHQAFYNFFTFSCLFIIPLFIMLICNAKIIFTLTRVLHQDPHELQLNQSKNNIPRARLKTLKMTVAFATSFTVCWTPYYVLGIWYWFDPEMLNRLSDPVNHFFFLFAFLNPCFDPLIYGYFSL
# Method in brief: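 CHO cells stably expressing human GnRH receptor were labelled 48 h with 1 μCi [3H]inositol in inositol-free F12 with 10% dialyzed FBS. After washing with PBS containing 10 mM LiCl, cells were preincubated with graded compound for 2 h at 37 °C. 0.5 nM GnRH was then added for 60 min, followed by formic acid lysis. IC50 is inhibition of GnRH-stimulated PI hydrolysis.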
# [10] = biological target: T2, Gonadotropin-releasing hormone receptor; test: In vitro inhibition of binding to GnRH receptor in human; method in brief: as §2
compound,measurement,setting,value
Cc1cc(-c2c(OCC[C@@H]3CCN3)c3cc(C(=O)Nc4ccncn4)c(Cl)cc3[nH]c2=O)cc(C)c1C,AUC,[1],303 ng·h/mL
same,AUC,[2],1320 ng·h/mL
same,half-life,[3],9.5 h
same,half-life,[4],5 h
same,clearance,[5],30 mL/min/kg
same,clearance,[6],33 mL/min/kg
same,IC50,[7],4 nM
same,IC50,[8],81 nM
same,IC50,[9],1 nM
same,IC50,[10],0.44 nM
